# Where “and” joins values, the source holds several entries; their conditions need not be identical. Equal values may be shown once.
# System: SK-MEL-5 TRPM1 promoter luciferase reporter, 24 h
# Test: TRPM1 promoter luciferase signal reduction, dose response, MITF inhibitor project, cell-based, SK-MEL-5, dry powder samples, set 4 (AID 624316)
# Procedure, shortened: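 incubation = compound added 24 h post-plating, 24 h exposure at 37 °C | test system = SK-MEL-5 melanoma line stably carrying TRPM1 promoter–luciferase reporter | medium = phenol-red-free DMEM, 10% FBS | dosing = compounds pinned into wells as DMSO solutions | technique = luciferase luminescence with SteadyGlo, 5 min room temperature | benchmarks = parthenolide as positive control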
row,Structure (SMILES),AC50
1,O=C(CNc1cccc2ccccc12)N/N=C/c1ccc([N+](=O)[O-])o1,1.67 µM
2,C=CCNC1=C(NCCCN(CC)CC)C(=O)c2ccccc2C1=O,3.12 µM
3,C=CCNC1=C(N2CCN(CC)CC2)C(=O)c2ccccc2C1=O,4.12 µM
4,CC(=O)NC1=C(c2ccc3c(c2)oc2ccccc23)C(=O)c2ccccc2C1=O,1.59 µM
5,CCN(CC)CCCNC1=C(Nc2ccccc2)C(=O)c2ccccc2C1=O,2.38 µM
6,CC(=O)NC1=C(c2cccc(Cl)c2)C(=O)c2ccccc2C1=O,3.93 µM
7,COc1ccc(S(=O)(=O)N(C(C)=O)c2ccc(OC(C)=O)c3ccccc23)cc1[N+](=O)[O-],6.67 µM
8,COC1=C(NS(=O)(=O)c2ccccc2)C(=O)c2ccccc2C1=O,6.65 µM
9,COc1ccc(C(=O)NC2=C(c3ccc(OC(F)(F)F)cc3)C(=O)c3ccccc3C2=O)cc1,35.5 µM
10,CCN1c2ccccc2NC2N=C(OC)C(c3ccccc3)C21 (stereo unspecified),2.5 µM
11,O=C1C(NS(=O)(=O)c2ccc(Br)cc2)=C(c2ccc(OC(F)(F)F)cc2)C(=O)c2ccccc21,12 µM
12,O=C1C(NS(=O)(=O)c2ccc(Br)cc2)=C(N2CCOCC2)C(=O)c2ccccc21,6.87 µM
13,CC(=O)NC1=C(c2ccc(Cl)cc2)C(=O)c2ccccc2C1=O,5.17 µM
14,O=C(NC1=C(N2CCCCC2)C(=O)c2ccccc2C1=O)c1ccc(Br)cc1,36.2 µM
15,O=C(NC1=C(N2CCSCC2)C(=O)c2ccccc2C1=O)c1ccccc1,3.61 µM
16,C=CCNC1=C(Cl)C(=O)c2ccccc2C1=O,1.67 µM and 2.18 µM
17,CCN1CCN(C2=C(Nc3ccccc3)C(=O)c3ccccc3C2=O)CC1,0.689 µM
18,C=CCNC1=C(N2CCCCC2)C(=O)c2ccccc2C1=O,0.538 µM
19,Cc1ccc(C(=O)NC2=C(c3ccc(OC(F)(F)F)cc3)C(=O)c3ccccc3C2=O)o1,15.4 µM
20,CN1CCN(C2=C(NS(=O)(=O)c3ccc(Br)s3)C(=O)c3ccccc3C2=O)CC1,2.57 µM
21,C=CCNC1=C(N(C)C(C)=O)C(=O)c2ccccc2C1=O,0.107 µM
22,CC(=O)NC1=C(c2ccccc2)C(=O)c2ccccc2C1=O,5.51 µM
23,O=C(NC1=C(N2CCOCC2)C(=O)c2ccccc2C1=O)c1ccccc1,6 µM
24,O=C1C(NS(=O)(=O)c2ccccc2)=C(N2CCOCC2)C(=O)c2ccccc21,18.5 µM
25,C=CCNC1=C(NS(=O)(=O)c2cccs2)C(=O)c2ccccc2C1=O,12 µM
26,O=C1C(NS(=O)(=O)c2ccc(Br)s2)=C(N2CCOCC2)C(=O)c2ccccc21,19.9 µM

row,Structure (SMILES),AC50
1,NC1=CC(=O)c2ccccc2C1=O,1.41 µM
2,O=C(NC1=C(c2ccccc2)C(=O)c2ccccc2C1=O)c1ccco1,8.11 µM
3,COc1cccc(-c2cc(C(=O)NC3=C(Cl)C(=O)c4ccccc4C3=O)ccc2OC)c1,3.3 µM
4,CCN(CC)CCNC1=C(Nc2ccccc2)C(=O)c2ccccc2C1=O,1.66 µM
5,O=C1C(NS(=O)(=O)c2ccccc2)=C(N2CCCCC2)C(=O)c2ccccc21,28.3 µM
6,CCN1CCN(C2=C(NS(=O)(=O)c3ccc(Br)s3)C(=O)c3ccccc3C2=O)CC1,4.1 µM
7,O=C(NC1=C(c2ccc(OC(F)(F)F)cc2)C(=O)c2ccccc2C1=O)c1ccc(Br)cc1,20.5 µM
8,O=C1C(NS(=O)(=O)c2ccc(Br)s2)=C(N2CCCCC2)C(=O)c2ccccc21,19.3 µM
9,O=C(NC1=C(N2CCN(c3ccccc3)CC2)C(=O)c2ccccc2C1=O)c1ccccc1,15 µM
10,O=C1C(Nc2ccccc2)=C(N2CCSCC2)C(=O)c2ccccc21,7.75 µM
11,O=C(NC1=C(Cl)C(=O)c2ccccc2C1=O)c1ccccc1,0.854 µM
12,CCN1CCN(C2=C(NS(=O)(=O)c3ccc(Br)cc3)C(=O)c3ccccc3C2=O)CC1,4.06 µM
13,CN1CCN(C2=C(NS(=O)(=O)c3cccs3)C(=O)c3ccccc3C2=O)CC1,2.06 µM
14,CCN(CC)CCCNC1=C(N(C)C(C)=O)C(=O)c2ccccc2C1=O,0.188 µM
15,C=CCNC1=C(NC(=O)c2ccccc2)C(=O)c2ccccc2C1=O,11.7 µM
16,C=CCNC1=C(NS(=O)(=O)c2ccc(Br)cc2)C(=O)c2ccccc2C1=O,7.27 µM
17,C=CCNC1=C(N2CCOCC2)C(=O)c2ccccc2C1=O,1.54 µM
18,O=C1C=C(Nc2ccccc2)C(=O)c2ccccc21,4.07 µM
19,CCN1CCN(C2=C(NC(=O)c3ccccc3)C(=O)c3ccccc3C2=O)CC1,0.582 µM
20,O=C1C(NS(=O)(=O)c2cccs2)=C(N2CCOCC2)C(=O)c2ccccc21,9.86 µM
21,O=C1C(NS(=O)(=O)c2ccc(Br)cc2)=C(N2CCCCC2)C(=O)c2ccccc21,14.2 µM
22,COc1ccc(C(=O)NC2=C(c3ccccc3)C(=O)c3ccccc3C2=O)cc1,10.9 µM
23,COc1ccc(C2=C(NC(C)=O)C(=O)c3ccccc3C2=O)cc1,5.44 µM
24,CC1CCN(CC(CS(=O)(=O)c2ccc([N+](=O)[O-])cc2)N2CCC(C)CC2)CC1 (stereo unspecified),4.72 µM
25,NC1=C(c2ccc(OC(F)(F)F)cc2)C(=O)c2ccccc2C1=O,16.3 µM

# Source: PubChem BioAssay AID624316 (Broad Institute, 2012)
